# Rows were chosen to be rich in hits. Some 3.6% of all compounds tested hit in one or more screens of this group.
# SKKanGAS inh: inhibitors of SKKanGAS S. pyogenes growth in kanamycin (SK-promoter or general growth effect); AID 1662; inhibition, % at 7.5 µM; hit rate 1.3% among 300,000; BacTiter-Glo, 6 h;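 active = mean replicate score, as percent of positive control median, at least 50; inconclusive = mean below 50 but one replicate at or above 50; inactive = mean and every replicate below 50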;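 also: strain carries kanamycin resistance gene driven by streptokinase promoter and grows in 40 µg/ml kanamycin; loss of luminescence reflects streptokinase promoter inhibition or plain growth inhibition; 0% = median of DMSO wells and 100% = positive control at its reference dose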
# Beta cell apopt: beta cell apoptosis inhibition; INS-1E cytokine-induced death, ATP luminescence, 48 h; percent of positive-control rescue, neutral wells zero; protection from apoptosis, % (concentration not given with the values); hit rate 0.8% among 300,000; AID 435005;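 active = Every replicate reaches about 75%, or at least half do and their mean reaches it too, limit read from the data; inconclusive = At least half of replicates reach the limit but their mean does not; inactive = Under half of replicates reach the limit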;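 also: 0% = cytokine-treated negative control wells and 100% = positive control rescue; higher means more ATP so stronger rescue from cytokine killing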
# T cruzi repl: blocks replication of Trypanosoma cruzi | inhibition, % (no concentration beside the values) | AID 1885 | hit rate 1.4% among 300,000 | T. cruzi beta-gal in NIH3T3, luminescence, 90 h;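 active = mean inhibition across valid replicates above about 55%, limit read from the data; inconclusive = mean below that limit but half or more replicates reach it; inactive = mean below it, under half of replicates reach it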;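 also: signal also drops with host cell toxicity which is not excluded here; 0% = plate median of DMSO wells and 100% = zero luminescence signal; higher percent means less beta-gal luminescence so fewer parasites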
#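 assay system = mouse NIH/3T3 fibroblasts infected with β-gal-expressing T. cruzi Tulahuen C4 | input = 5,000 NIH/3T3 host cells per well | buffer or medium = DMEM plus 2% FBS | timing = 3 h host attachment, then at least 90 h co-culture | measured by = GalScreen luminescence, 60 min | evaluation = luminescence reflecting intracellular parasite burden, expressed as percent inhibition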
# PfHsp90 yeast 2: reduces growth (ATP signal) of yeast expressing P. falciparum Hsp90; inhibition, % at 9.4 µM; S. cerevisiae expressing PfHsp90, BacTiter-Glo ATP, 48 h; yeast lacking PDR1 and PDR3 efflux regulators; AID 504621; hit rate 0.32% among 310,000;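 active = every replicate shows inhibition above about 80%, whatever the replicate mean, limit read from the data; inconclusive = mean inhibition reaches the set limit but some replicate falls short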;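 also: 0% = DMSO neutral controls and 100% = 20 µM radicicol positive controls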
# HIF act: HIF pathway transcriptional activation. U2OS HRE-luciferase reporter, luminescence; normalized: DMSO 0%, desferrioxamine 100%. activation, % at 7.5 µM (by protocol). hit rate 0.32% among 300,000. AID 1910;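 active = mean activation of at least 10% of the iron chelator positive control signal, with at least half of replicates also reaching 10%; inconclusive = mean and replicate majority disagree about reaching 10%; inactive = mean and most replicates under 10%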
# CSC inhib: blocks cancer stem cells; cancer stem cell-like cells viability, luminescence; inhibition, % at 7.5 µM; hit rate 1.1% among 300,000; AID 2717; in the data active = inhibition above about 75%; inconclusive = no clear call, values can overlap the other calls; tested in HMLE shEcad cells
# The depositor's hits bear a star; ? = inconclusive; / = no result shown.
SMILES,SKKanGAS inh,Beta cell apopt,T cruzi repl,PfHsp90 yeast 2,HIF act,CSC inhib
C=CCc1c(C)nc(C)nc1N/N=C/c1ccc(N(C)C)cc1,-3,100*,-26,8,0,9
CN(CCOc1ccc(Cl)cc1)C(=O)c1cccc(S(=O)(=O)N2CCN(c3ccc(F)cc3)CC2)c1,/,/,/,-3,/,/
CC(C)Sc1nc2c(c(=O)n(C)c(=O)n2C)n1Cc1ccc(Cl)cc1,14,2,29,-42,0,7
COC(=O)c1c(NC(=O)/C=C/c2ccc3c(c2)OCO3)sc(C)c1C,-9,-5,-5,-9,0,103*
NS(=O)(=O)c1ccc(Nc2nc(-c3cccc([N+](=O)[O-])c3)cs2)cc1,-15,19,58*,-34,-6,-2
Cc1cccc(N=Cc2cc(Br)cc(Cl)c2O)c1,29,-3,-10,-56,0,10
O=C(Cc1ccccc1)Nc1ncnc2c1C(c1ccccc1)c1c(ccc3ccccc13)O2 (stereo not drawn),/,13,/,-2,/,42
COc1ccccc1N(CC(=O)Nc1ccc2c(c1)OCCO2)S(=O)(=O)c1ccc(C)cc1,5,-1,19,17,1,4
O=C(CCCn1c(=S)[nH]c2cc3c(cc2c1=O)OCO3)NCc1cccc(Cl)c1,38,2,3,-7,0,-11
N=C1/C(=C/c2cccs2)C(=O)N=C2SN=C(SCc3ccccc3)N12,81*,4,-4,3,0,6
Cc1nc(N2CCCCC2C)c2c(C)c(C(=O)Nc3cccc(C(F)(F)F)c3)sc2n1 (stereo not drawn),33,14,51,-5,0,/
O=[N+]([O-])c1cccc(/C=N/Nc2nc(NCc3ccccc3)nc(N3CCOCC3)n2)c1O,15,12,41,16,19*,42
C#CC[N+]1(CC#Cc2ccccc2)CCCCC1,-1,-1,-11,26,-1,-10
Cc1ccc(/C=N/Nc2ccnc3cc(Cl)ccc23)c(C)c1,95*,101*,68*,-6,-1,/
CC(C)CCOc1cccc(OCC(=O)Nc2ccncc2)c1,-22,4,-11,103*,0,20
CNc1ccccc1C(C)(C)c1cc(-c2cccc(OC)c2)no1,21,61,15,25,0,/
CCc1ccc(N(C(=O)c2snc(C(N)=O)c2N)C(C(=O)NCCC(C)C)c2c[nH]c3ccccc23)cc1 (stereo not drawn),22,4,10,-19,-1,-5
COc1ccc2[nH]c3c(c2c1)CCN1C(=O)N([C@@H](C)C(=O)NCc2ccco2)C(=O)[C@]31C,-2,-2,-23,23,0,-11
C[C@@H](C(=O)NCCc1ccccc1F)N1C(=O)N2CCc3c([nH]c4ccccc34)[C@@]2(C)C1=O,3,-2,23,-1,0,-7
CC1CN(S(=O)(=O)c2ccc(C(=O)NCCCn3ccnc3)cc2)CC(C)O1 (stereo not drawn),2,113*,2,17,0,67
CSC[C@H](NC(=O)Cc1c(C)c2cc3c(C)c(C)oc3cc2oc1=O)C(=O)N[C@@H](Cc1ccccc1)C(=O)O,14,-2,-10,-20,0,3
Cc1ccc(C)c(Cc2c(C)nc3c(C(=O)NCc4ccc5c(c4)OCO5)cnn3c2C)c1,14,11,68*,/,-1,78*
COc1ccccc1NC(=O)c1[nH]c(C)c(C(C)=O)c1C,0,-1,-3,16,0,-18
CCn1cc(C(=O)N[C@H](C)c2ccccc2)c(=O)c2cc(F)c(N3CCN(C)CC3)cc21,-5,6,26,/,-1,75*
Cc1ccc(F)c([C@H]2C3C=CCC(c4ccccc4)C3C(=O)N2Cc2ccccc2)c1 (stereo partly drawn),50*,109*,24,14,-1,122*
SMILES,SKKanGAS inh,Beta cell apopt,T cruzi repl,PfHsp90 yeast 2,HIF act,CSC inhib
CC(=O)N(C(C)=O)c1ncnc2c1c(-c1ccc(Cl)cc1)nn2C(C)(C)C,1,4,61*,-31,0,29
Cc1ccc(NC(=S)NC(=O)c2ccc(F)cc2)cc1S(=O)(=O)Nc1cccc(Cl)c1,70*,16,40,-13,0,60
COc1cc(Cc2cc(N)nc(N)n2)cc(OC)c1OC,71*,-3,-14,30,0,-9
CC(=O)C1=C(C)NC(SCC(=O)c2ccc(F)cc2)=C(C#N)C1c1ccco1 (stereo not drawn),7,-4,20,/,1,-6
COc1ccccc1NS(=O)(=O)c1ccc(N/N=C(\C)C(C)C)c([N+](=O)[O-])c1,2,78*,18,-1,-5,18
Cc1ccc(NC(=O)c2c(C(F)(F)F)nn(C)c2SCc2ccc(Cl)cc2)cc1C,34,7,65*,-4,0,31
CC(Oc1ccc2c3c(c(=O)oc2c1)CCCC3)C(=O)NCC(O)c1ccccc1 (stereo not drawn),-1,4,2,-8,64*,-12
CCc1nnc(NC(=O)c2ccc(S(=O)(=O)N3CCCc4ccccc43)cc2)o1,86*,7,60*,5,0,-13
O=C(CNC(=O)c1cccnc1)N=Nc1c(O)[nH]c2c(Br)cc(Br)cc12,14,-1,11,0,-1,6
Cc1cc(C)nc(NC(=NCCc2c[nH]c3ccccc23)NC(=O)C(C)(C)C)n1,30,0,61*,12,0,4
Nc1ccccc1SCC(=O)Nc1nc(-c2ccccc2)cs1,-9,-11,-9,-11,2,127*
Nc1nc(NCCO)nc(N2CCCCCC2)c1[N+](=O)[O-],0,-2,6,1,1,-2
NNC(=S)Nc1ccc(C(F)(F)F)cc1Cl,61*,4,3,8,-1,38
COc1cc(OC)c2cc(C(=O)N/N=C/c3ccccc3O)[nH]c2c1,103*,85*,9,15,-1,71
CCOC(=O)c1sc(=S)n(-c2ccccc2)c1N,-4,2,-4,-2,0,-7
COc1ccccc1NC(=O)c1ccc(NC(=O)c2ccc(=O)[nH]c2)cc1,/,1,/,7,/,-16
C[C@H](CO)N1C[C@H](C)[C@@H](CN(C)Cc2ccc(C(=O)O)cc2)Oc2c(NS(=O)(=O)c3ccc(F)cc3)cccc2C1=O,/,-2,/,-8,/,2
COc1ccc(NC(=O)Cc2nnc(SCC(=O)NC3CCCCC3)n2C)cc1,4,-4,4,2,0,-5
COc1ccc(C(CCNCc2ccc(OC(C)C)cc2)c2ccccc2OC)cc1 (stereo not drawn),-1,76*,52,-32,-1,101*
